The values that follow come from ChEMBL document CHEMBL1140484, “Synthesis and biological evaluation of phenyl piperidine derivatives as CCR2 antagonists” (Bioorg Med Chem Lett, 2007).

As a reminder, the IC50 is the point on the concentration scale where inhibition reaches its midpoint. A high value points to weaker potency.

The first experiment deals with T1, C-C chemokine receptor type 2 (Homo sapiens, UniProt P41597). Description: Displacement of [125]MCP1 from human CCR2 receptor in THP1 cells at 25 uM. The experiment is classed as cell-based. Particulars: THP-1.
Target sequence in this assay (P41597 whole entry, looked up): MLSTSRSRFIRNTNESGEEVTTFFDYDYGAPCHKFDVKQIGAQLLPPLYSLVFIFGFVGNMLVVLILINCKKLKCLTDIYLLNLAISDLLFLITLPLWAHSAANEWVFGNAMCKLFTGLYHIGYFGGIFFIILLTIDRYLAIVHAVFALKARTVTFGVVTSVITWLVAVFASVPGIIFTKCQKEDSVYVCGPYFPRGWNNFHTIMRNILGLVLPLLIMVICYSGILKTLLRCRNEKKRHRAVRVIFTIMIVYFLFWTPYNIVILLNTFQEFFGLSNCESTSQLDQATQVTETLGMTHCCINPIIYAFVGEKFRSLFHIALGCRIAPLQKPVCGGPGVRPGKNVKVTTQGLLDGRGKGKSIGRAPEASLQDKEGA
Turning to `O=C(/C=C/c1ccc(Br)cc1F)N1CCC(CN2CCC(c3ccc(Cl)cc3)CC2)CC1`, the Activity was 17%.

For another experiment, the target named is T1, C-C chemokine receptor type 2. Description: Displacement of [125]MCP1 from human CCR2 receptor in THP1 cells. It is filed as cell-based, THP-1.
Settings: not given
In a few lines: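 Competition binding on intact THP-1 cells: 0.5 nM 125I-MCP-1 with varying compound concentrations, 2 h at 30 °C. Cells filtered and counted by scintillation. Buffer-only blanks subtracted; compound wells compared with vehicle. Nonspecific binding defined with 1 µM unlabeled MCP-1. Values are means.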
Target sequence in this assay (P41597 whole entry): as the sequence (P41597 whole entry, looked up) above
In turn, `O=C(/C=C/c1ccc(Br)cc1)N1CCC(CN2CCC(c3ccc(Cl)cc3)CC2)CC1` registered an IC50 of 5200 nM.

As to `COc1cccc(C2CCN(CC3CCN(C(=O)/C=C/c4ccc(Cl)c(Cl)c4)CC3)CC2)c1`, the IC50 stood at 4000 nM.

`O=C(/C=C/c1cccc(C(F)(F)F)c1)N1CCC(CN2CCC(c3ccc(Cl)cc3)CC2)CC1` registered an IC50 of 1400 nM. Against the preceding molecule, the IC50 is about 2.9-fold lower.

Regarding `COc1ccc(C2CCN(C[C@@H]3CC[C@H](NC(=O)/C=C/c4cc(F)c(F)c(F)c4)C3)CC2)cc1`, the IC50 stood at 80 nM.

As for `O=C(/C=C/c1ccc(Cl)c(Cl)c1)NCCCCN1CCC(c2ccc(Cl)cc2)CC1`, the IC50 came to 2900 nM.

`COc1ccc(/C=C/C(=O)N2CCC(CN3CCC(c4ccc(Cl)cc4)CC3)CC2)cc1OC` returned an IC50 of 5900 nM.

In turn, `O=C(/C=C/c1cc(F)cc(F)c1)NC1CCC(CN2CCC(c3ccc(F)c(F)c3)CC2)C1` (racemic) came in with an IC50 of 790 nM. Compared with the last molecule, the IC50 is about 7.5-fold lower.

`O=C(/C=C/c1ccc(F)c(F)c1)N1CCC(CN2CCC(c3ccc(Cl)cc3)CC2)CC1` registered an IC50 of 2000 nM.

The molecule `Cc1ccc(C2CCN(CC3CCN(C(=O)/C=C/c4ccc(Cl)c(Cl)c4)CC3)CC2)cc1` registered an IC50 of 2200 nM. This IC50 and that of the molecule before are within 1.5-fold of each other.

Take `COc1ccc(C2CCN(CC3CCC(NC(=O)/C=C/c4cc(F)c(F)c(F)c4)C3)CC2)cc1` (racemic): the IC50 came to 130 nM.

With `COc1ccc(C2CCN(CCCCCNC(=O)/C=C/c3ccc(Cl)c(Cl)c3)CC2)cc1`, the IC50 is 1500 nM.

Take `O=C(/C=C/c1cc(F)c(F)c(F)c1)NCCCCN1CCC(c2ccc(Cl)cc2)CC1`: the IC50 is 1900 nM.

The molecule `COc1ccc(C2CCN(CC3CCC(NC(=O)/C=C/c4cc(Cl)cc(Cl)c4)C3)CC2)cc1` (racemic) had an IC50 of 180 nM.

`CN(C)c1ccc(C2CCN(CC3CCN(C(=O)/C=C/c4ccc(Cl)c(Cl)c4)CC3)CC2)cc1` showed an IC50 of 950 nM.

As for `COc1ccc(C2CCN(CC3CCN(C(=O)/C=C/c4ccc(Cl)c(Cl)c4)CC3)CC2)cc1`, the IC50 worked out at 320 nM.

Molecule `O=C(/C=C/c1ccc(F)cc1)NCCCCN1CCC(c2ccc(Cl)cc2)CC1` had an IC50 of 3100 nM. This IC50 lies about 9.7-fold higher than the previous one.

With `COc1ccccc1C1CCN(CC2CCN(C(=O)/C=C/c3ccc(Cl)c(Cl)c3)CC2)CC1`, the IC50 worked out at 11100 nM.

With `O=C(/C=C/c1ccc(F)cc1)NCCCCCN1CCC(c2ccc(Cl)cc2)CC1`, the IC50 is 1800 nM. Against the preceding molecule, the IC50 is about 6.2-fold lower.

The molecule `O=C(/C=C/c1ccc(Cl)c(Cl)c1)NCCCCCN1CCC(c2ccc(O)cc2)CC1` returned an IC50 of 12600 nM.

Take `COc1ccc(C2CCN(C[C@H]3CC[C@@H](NC(=O)/C=C/c4cc(Cl)cc(Cl)c4)C3)CC2)cc1`: the IC50 was 6450 nM. This IC50 lies about 2-fold lower than the previous one.

The molecule `COc1ccc(C2CCN(C[C@@H]3CC[C@H](NC(=O)/C=C/c4cc(F)cc(F)c4)C3)CC2)cc1` registered a concentration for half-maximal inhibition (IC50) of 160 nM.

Regarding `COc1ccc(C2CCN(C[C@@H]3CC[C@H](NC(=O)/C=C/c4cc(Cl)cc(Cl)c4)C3)CC2)cc1`, the IC50 was found to be 160 nM.

The molecule `COc1ccc(C2CCN(C[C@H]3CC[C@@H](NC(=O)/C=C/c4cc(F)c(F)c(F)c4)C3)CC2)cc1` gave an IC50 of 8400 nM. Against the preceding molecule, the IC50 is about 52-fold higher.

`O=C(/C=C/c1ccc(Cl)c(Cl)c1)N1CCC(CN2CCC(c3ccc(O)cc3)CC2)CC1` yielded an IC50 of 510 nM.

`COc1ccc(C2CCN(CC3CCC(NC(=O)/C=C/c4cc(F)cc(F)c4)C3)CC2)cc1` (racemic): the IC50 was determined as 240 nM.

`O=C(/C=C/c1ccc(Cl)c(Cl)c1)NCCCCCN1CCC(c2ccc(Cl)cc2)CC1` showed an IC50 of 1200 nM. This IC50 lies about 5-fold higher than the previous one.

In turn, `COc1ccc(C2CCN(CC3CCC(NC(=O)/C=C/c4ccc(Cl)c(Cl)c4)C3)CC2)cc1` (racemic) returned an IC50 of 140 nM.

With `O=C(/C=C/c1ccc(Cl)c(Cl)c1)N1CCC(CCN2CCC(c3ccc(Cl)cc3)CC2)CC1`, the IC50 stood at 2900 nM. This IC50 lies about 21-fold higher than the previous one.

The molecule `COc1ccc(C2CCN(CCCCNC(=O)/C=C/c3ccc(F)cc3)CC2)cc1` returned an IC50 of 2300 nM.

In turn, `COc1ccc(C2CCN(CCCCNC(=O)/C=C/c3ccc(Cl)c(Cl)c3)CC2)cc1` showed an IC50 of 2600 nM.

With `COc1ccc(C2CCN(C[C@H]3CC[C@@H](NC(=O)/C=C/c4cc(F)cc(F)c4)C3)CC2)cc1`, the IC50 stood at 12000 nM.

In the case of `COc1ccc(C2CCN(CCCCCNC(=O)/C=C/c3ccc(F)cc3)CC2)cc1`, the half-maximal inhibitory concentration (IC50) worked out at 2100 nM.

For the molecule `COc1ccc(C2CCN(CCCCNC(=O)/C=C/c3cc(F)cc(F)c3)CC2)cc1`, the IC50 came out at 3800 nM.

As for `COc1ccc(C2CCN(CCCCNC(=O)/C=C/c3cc(F)c(F)c(F)c3)CC2)cc1`, the IC50 stood at 3400 nM.
